TRPC6 inh: mouse TRPC6 channel inhibitors, primary screen, cell-based, HEK293, membrane potential dye | B-score at 10 µM | ACh-evoked depolarization; hits give low values | actives 1.1% (n = 310,000);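 active means B-score under library mean minus 3 SD, initial fluorescence not abnormally high, positive integrated signal ratio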;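 further: B-score derived from integrated fluorescence ratio over the kinetic read; more negative B-score means stronger inhibition of depolarization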
TRPC4 inh: inhibitors of mouse TRPC4 channel, primary screen, Fluo4 calcium, HEK293 TRPC4beta/mu-opioid cells. AID 2247, 2010. B-score at 10 µM. DAMGO-evoked Fluo4 calcium flux; hits give low values. Short transient receptor potential channel 4 (Mus musculus), Q9QUQ5. actives 0.39% (n = 300,000);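 active means B-score over 3 SD under the library average, no early fluorescence shift, positive overall ratio signal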
Target sequence (Q9QUQ5 whole entry, looked up): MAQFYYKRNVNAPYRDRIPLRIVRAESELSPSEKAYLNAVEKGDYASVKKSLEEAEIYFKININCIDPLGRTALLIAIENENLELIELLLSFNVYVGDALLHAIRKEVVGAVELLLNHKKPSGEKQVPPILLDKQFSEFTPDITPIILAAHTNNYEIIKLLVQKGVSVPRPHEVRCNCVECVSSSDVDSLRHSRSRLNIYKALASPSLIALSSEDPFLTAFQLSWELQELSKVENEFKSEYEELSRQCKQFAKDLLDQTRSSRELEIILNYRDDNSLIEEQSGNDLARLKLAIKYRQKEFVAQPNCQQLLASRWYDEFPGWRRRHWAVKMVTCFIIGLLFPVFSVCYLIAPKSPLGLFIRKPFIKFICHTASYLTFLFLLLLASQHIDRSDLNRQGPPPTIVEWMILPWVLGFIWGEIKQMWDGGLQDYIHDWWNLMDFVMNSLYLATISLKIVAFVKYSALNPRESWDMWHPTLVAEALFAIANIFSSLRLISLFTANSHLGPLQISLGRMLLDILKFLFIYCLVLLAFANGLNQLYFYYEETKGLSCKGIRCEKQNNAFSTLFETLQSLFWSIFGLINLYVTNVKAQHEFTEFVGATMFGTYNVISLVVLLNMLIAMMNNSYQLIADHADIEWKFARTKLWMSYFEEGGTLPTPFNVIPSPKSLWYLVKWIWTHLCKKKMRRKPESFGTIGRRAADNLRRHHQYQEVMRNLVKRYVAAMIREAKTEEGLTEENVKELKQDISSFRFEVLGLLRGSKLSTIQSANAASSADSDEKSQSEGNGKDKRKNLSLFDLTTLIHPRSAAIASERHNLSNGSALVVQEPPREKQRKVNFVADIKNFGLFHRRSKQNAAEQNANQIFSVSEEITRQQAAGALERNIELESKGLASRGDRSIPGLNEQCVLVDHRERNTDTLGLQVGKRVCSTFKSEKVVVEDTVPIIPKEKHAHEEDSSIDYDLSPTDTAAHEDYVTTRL
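Test system – stable TRPC4beta/mu-opioid receptor HEK293 cells · Probe or stimulus – DAMGO, a submaximal dose followed by a maximal one · Dosing – one concentration per compound · Signal – Fluo4 calcium fluorescence by kinetic imaging, 5 s 1 Hz baseline · Evaluation – per-well B score of integrated baseline-normalized Fluo4 ratio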
TRPC4 agonist: activators of mouse TRPC4 channel, primary screen, Fluo4 calcium, HEK293 TRPC4beta/mu-opioid cells. Short transient receptor potential channel 4 (Mus musculus), Q9QUQ5. Fluo4 calcium fluorescence; hits give high values. B-score at 10 µM. actives 0.49% (n = 310,000). AID 2237, 2010;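 active means B-score above 5 SD of library B-scores, and initial fluorescence ratio not above library mean plus 5 SD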;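 further: positive B-score marks a calcium rise read as TRPC4 activation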
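Material: TRPC4beta and mu-opioid receptor HEK293 stable cells | Incubation: 45 min room-temperature Fluo4 loading, 110 s read | Detection: Kinetic Fluo4 calcium fluorescence | Measure: Integrated baseline-normalised fluorescence ratio, converted to per-well B score | Benchmarks: Low control buffer alone, high control maximal DAMGO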
TRPC4 PAM: positive allosteric modulators of TRPC4, primary screen, cell-based, mouse TRPC4beta, HEK293 mu-opioid, Fluo-4 calcium | DAMGO EC20, Fluo-4 Ca2+ flux; hits give high values | B-score at 10 µM | actives 0.42% (n = 310,000) | AID 2227, 2009;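 active means B-score of calcium response area above 5 SD of library B-scores, with initial fluorescence ratio within 5 SD of library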;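 further: B-score of integrated fluorescence ratio over time as area under calcium response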
TRPC6 act: mouse TRPC6 channel activators, primary screen, cell-based, HEK293, membrane potential dye; Short transient receptor potential channel 6 (Mus musculus), Q61143; HEK293-TRPC6 membrane potential dye fluorescence; hits give high values; B-score at 10 µM; actives 0.13% (n = 310,000); AID 2550, 2010;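 active means B-score of the integrated fluorescence ratio above library mean plus 3 SD, and starting fluorescence ratio within library mean plus 5 SD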;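 further: higher score means more depolarization so channel activation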
* marks the source's active call; other numbers are inactive results; i = inactive. This is a sample that favours compounds with a hit; in the whole collection about 2.3% have one here.

SMILES	TRPC6 inh	TRPC4 inh	TRPC4 agonist	TRPC4 PAM	TRPC6 act
O=c1oc2ccccc2c(O)c1/C=C1\C=Nc2ccccc21	i	i	85*	i	i
COc1nc(Nc2cccc(F)c2)nc(OC)n1	i	i	i	i	i
Cc1sc2ncnc(NCC3(N4CCOCC4)CCCCC3)c2c1C	i	i	i	i	i
COc1ccc(NC(=O)NC2CCCc3ccccc32)c(OC)c1 (centres undefined)	i	i	i	i	i
Cn1nc(C(C)(C)C)c([N+](=O)[O-])c1C(=O)NC1CCCCC1	i	i	i	i	i
COc1ccc(S(=O)(=O)N2CCOCC2)cc1NC(=O)c1cccc(Cl)c1	i	i	i	i	i
COc1cc(CN(C)CC2CCCN(CCc3ccccc3F)C2)cc(Cl)c1OC (centres undefined)	i	-6*	i	i	i
CC(C)OC(=O)c1c2nc3ccccc3nc2n2c1[nH]c(=O)c1ccccc12	i	i	i	10*	i
Cc1[nH]c2ccccc2c1CN1CCC(Cc2ccccc2)CC1	i	i	67*	i	i
CC(C)c1ccccc1OCCCCCNCCO	i	i	i	13*	i
CC1CCN(C(=O)CN(Cc2ccccc2)S(C)(=O)=O)CC1	i	i	i	i	i
COc1ccc2c(c1)c(CC(=O)Nc1cccc(S(N)(=O)=O)c1)c(C)n2C(=O)c1ccc(Cl)cc1	i	i	i	i	i
CC1=C(C(=O)OCCCBr)C(c2ccc3c(c2)OCO3)NC(=O)N1 (centres undefined)	i	i	i	i	i
CC(C)c1ccc(N2C(=NC(=O)C3CC3)SC3CS(=O)(=O)CC32)cc1 (centres undefined)	i	i	i	i	i
Fc1ccc(-[n+]2nc(Nc3ccccc3)sc2-c2c(Cl)cccc2Cl)cc1	i	i	55*	i	i
NC(=O)C[N+]1(CC#CC(O)(c2ccccc2)c2ccccc2)CCCC1	i	i	i	i	i
O=C(CSc1nnc(-c2cccs2)n1CC1CCCO1)N1CCCC1 (centres undefined)	i	i	i	i	i
CCC(C)(C)NC(=O)C(c1ccccc1F)N(Cc1ccco1)C(=O)Cn1nnc2ccccc21 (centres undefined)	i	i	i	i	44.1*
CCOC(=O)c1cc(-c2cccc([N+](=O)[O-])c2)n[nH]1	i	i	i	23*	i
NCCCn1c(C(=O)c2cc(Cl)c(N)c(Cl)c2)c2ccccc2[n+]1[O-]	i	i	178*	i	i
O=C(NCC(c1ccco1)N1CCCC1)c1sc2ccccc2c1Cl (centres undefined)	i	i	43*	i	i
CC(C)Sc1nc(N)c2c3c(sc2n1)CN(C)CC3	i	i	i	i	i
O=C(CN1CCCC1)Nc1ccc(F)c(Cl)c1	i	i	i	i	i
CCOC(=O)N1CCC(NC(=O)CS(=O)Cc2nc(-c3ccccc3C)oc2C)CC1 (centres undefined)	i	i	i	13*	i
O=[N+]([O-])c1ccccc1CN1CCN(Cc2c[nH]c3ccccc23)CC1	i	-7*	i	i	i
SMILES	TRPC6 inh	TRPC4 inh	TRPC4 agonist	TRPC4 PAM	TRPC6 act
Nc1ncc([N+](=O)[O-])c(N2CCCCCC2)n1	i	i	i	i	i
O=C(c1cccc(C(=O)N2CCN(c3ccccc3)CC2)c1)N1CCN(c2ccccc2)CC1	i	-7*	i	i	i
Cc1ccc(C2N(c3cccc(Cl)c3)C(=O)C3CCCN32)o1 (centres undefined)	i	i	i	33*	i
Cc1cccc(NC(=O)NC2CCCCCCC2)c1C	i	i	i	i	i
COc1ccc(CNC(=O)[C@H](C)NC(=O)C2CCN(S(=O)(=O)c3ccccc3)CC2)cc1	i	i	i	i	i
Cc1c(N)c(C(C)(C)C)cc(C(C)(C)C)c1[N+](=O)[O-]	i	-6*	i	i	i
Cc1ccccc1OCCC(=O)OCC(=O)NC1CCCCC1	i	i	i	i	i
Clc1ccc(OCc2nn3c(C4CCCCC4)nnc3s2)cc1	i	i	i	13*	i
O=C(/C=C/c1ccccc1Cl)N(c1ccccn1)C1CCCCC1	i	i	i	16*	i
Cc1ccc(/C=C/C(=O)NC2CCCCCCC2)o1	i	i	i	27*	i
COC(C[C@@H]1O[C@H]1[C@H](O)[C@@H](C)OCc1ccccc1)OC	i	i	i	i	i
COc1cccc(CN2CCNC(=O)C2CC(=O)NCC2CCOCC2)c1 (centres undefined)	i	i	i	i	i
CCOc1ccc(-c2nnc(-c3ccccc3)n2-c2ccccc2)cc1	i	i	i	i	i
COc1cc(/C=C2/C(=O)ON=C2c2ccccc2)ccc1O	i	i	i	i	i
CCOc1ccc2ncc(C(=O)c3ccc(OC)cc3)c(N3CCN(CC)CC3)c2c1	i	i	120*	i	i
O=S(=O)(NCCN1CCOCC1)c1cc(Cl)c(Cl)cc1Cl	i	i	i	i	i
c1ccc(Nc2ncnc3sc4c(c23)CCC4)cc1	i	i	216*	i	i
O=C(c1ccccc1)N1CCN(Cc2cccc(Oc3ccccc3)c2)CC1	-10.9*	i	i	i	17.2*
Cn1c2c(c(=O)n(C)c1=O)C(C(F)(F)F)(C(F)(F)F)N=C(CCC1CCCCC1)N2	i	i	i	11*	i

High-throughput results deposited in PubChem by Johns Hopkins Ion Channel Center.
